From ChEMBL document CHEMBL6114938, “Design, synthesis, and biological evaluation of pyrazole-ciprofloxacin hybrids as antibacterial and antibiofilm agents against Staphylococcus aureus” (RSC Med Chem, 2025) come the findings set out here.

As a reminder, the CC50 is the concentration that lowers cell viability or growth by half. A word on the MIC: it is the least concentration at which growth counts as inhibited.

In brackets after ≈: the same amount, converted by molar mass. Activity calls are given as the source filed them. The calls are words filed in the database; no cut-off is given here.

Series [1] deals with Staphylococcus aureus. Briefly: Bactericidal activity against Staphylococcus aureus ATCC 29213 assessed as log reduction in bacterial load at 1XMIC measured within 9 hrs by time-kill kinetics analysis. The class given is functional. The gist of the method:
(§1)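 Time-kill: log-phase cultures at OD600 0.005 were exposed to 1×, 4× and 8× MIC at 37 °C. Viable counts (CFU/ml) were taken by plating 10-fold serial dilutions at 2, 4, 6, 8, 10 and 24 h. Curves plot log10 CFU/ml against time over 24 h.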

A short description of series [2]: Cytotoxicity against human HepG2 cells assessed as reduction in cell viability incubated for 48 hrs by MTT assay. The class given is toxicity, cell-based. In short, it runs like this: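 MTT viability assay in HepG2 cells seeded at 1000-4000 per well and allowed to adhere overnight. Compounds were tested at 1000-0.78 µg/mL for 48 h in fresh medium. MTT 0.5 mg/mL was added for 4 h at 37 °C, formazan was dissolved in DMSO, and absorbance was read at 570 nm.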
In general terms: Formazan colour is commonly taken as a measure of viable cells.

Series [3] deals with DNA gyrase (Escherichia coli) (UniProt P0AES6+P0AES4). The experiment in a line: Inhibition of Escherichia coli DNA gyrase assessed as reduction in supercoiled state of plasmid using pUC19 plasmid DNA as substrate at 8XMIC incubated for 90 mins by gel electrophoresis analysis. The format is protein-complex assay.
Series [4] relates to Staphylococcus aureus. The experiment in a line: Ratio of MIC for antibacterial activity against Staphylococcus aureus ATCC 29213 to MBIC50 for antibiofilm activity against Staphylococcus aureus ATCC 29213. The class given is functional.
The subject of series [5] is Staphylococcus aureus. The experiment in a line: Potency index, ratio of ciprofloxacin MIC to test compound MIC for antibacterial activity against Staphylococcus aureus ATCC 29213. The format is functional.
Series [6] concerns Mycobacterium tuberculosis. Briefly: Antimycobacterial activity against Mycobacterium tuberculosis H37Ra ATCC 25177 assessed as inhibition of bacterial growth incubated for 10 days by liquid broth microdilution method. The format is functional. The following applies: H37Ra ATCC 25177, 240 h, time 10 day. The gist of the method:
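Log-phase H37Ra (OD₆₀₀ 0.4–0.6) was grown in 7H9 with D-pantothenic acid, amino acids, 0.2% glycerol, 0.05% Tween 80 and 10% ADS, then diluted to OD₆₀₀ 0.005 (1.0×10⁶ CFU/ml). Compounds were two-fold serially diluted in 7H9, and plates were incubated for 10 days at 37 °C in 5% CO₂. MIC was the lowest concentration without visible turbidity.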
(In broth dilution the organism is exposed to a series of concentrations in liquid medium.)

For series [7], the system named is Staphylococcus aureus. Briefly: Potency index, ratio of ciprofloxacin MBIC50 to test compound MBIC50 for antibiofilm activity against Staphylococcus aureus ATCC 29213. The class given is functional.
Series [8] relates to Staphylococcus aureus. The experiment in a line: Antibacterial activity against Staphylococcus aureus ATCC 29213 assessed as inhibition of bacterial growth incubated for 18 to 24 hrs by two-fold serial dilution method. The format is functional. The following applies: time 18-24 hrs. In short, it runs like this: (§2)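 Broth microdilution in cation-adjusted Mueller Hinton broth with two-fold serial dilutions. Inoculum came from overnight cultures on Mueller Hinton agar, set to OD600 0.08-0.1 and diluted 100-fold, then added 1:1 to the compound wells. Plates were incubated at 37 °C for 18-24 h and read visually. MIC is the lowest concentration with no turbidity.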

In series [9] the test system is Pseudomonas aeruginosa. The experiment in a line: Antibacterial activity against Pseudomonas aeruginosa PAO1 ATCC 15692 assessed as inhibition of bacterial growth incubated for 18 to 24 hrs by two-fold serial dilution method. Conditions: time 18-24 hrs. The class given is functional. In short, it runs like this:
as §2

Series [10] deals with Staphylococcus aureus. The experiment in a line: Bactericidal activity against Staphylococcus aureus ATCC 29213 assessed as log reduction in bacterial load at 4X to 8XMIC measured within 3 hrs by time-kill kinetics analysis. The format is functional. The gist of the method:
as §1

The test system of series [11] is Staphylococcus aureus. Briefly: Antibiofilm activity against Staphylococcus aureus ATCC 29213 assessed as inhibition of biofilm formation incubated for 24 hrs by crystal violet staining based analysis. The format is functional. The gist of the method:
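Biofilm formation assay with inoculum at OD600 0.015 from overnight culture. Twelve two-fold dilutions (128 to 0.06 µg/ml) were made in MHB with 2% sucrose in flat-bottom polystyrene wells and incubated at 37 °C for 24 h. Wells were washed with PBS pH 7.4, fixed with methanol, stained with 0.1% crystal violet, eluted with 95% ethanol and read at A595. MBIC50 is the lowest concentration giving ≥50% inhibition versus untreated culture.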

Series [12] relates to Staphylococcus aureus. The experiment in a line: Antibacterial activity against one-step ciprofloxacin resistant mutant of Staphylococcus aureus ATCC 29213 assessed as inhibition of bacterial growth by liquid broth microdilution assay. The class given is functional. The gist of the method: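 One-step ciprofloxacin-resistant mutants were raised by plating log-phase cells adjusted to 10¹⁰ CFU/ml on ciprofloxacin-containing Mueller-Hinton agar for 48 h at 37 °C, then passaging picked colonies on ciprofloxacin plates. Mutants with a more than eightfold rise in ciprofloxacin MIC were kept. MIC was read by broth microdilution: two-fold dilutions in cation-adjusted MHB, and inoculum of OD₆₀₀ 0.08–0.1 diluted hundredfold. Plates ran 18–24 h at 37 °C, and MIC was the lowest concentration with no visible turbidity.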

Series [13] has as its system Staphylococcus aureus. The experiment in a line: Bactericidal activity against Staphylococcus aureus ATCC 29213 assessed as log reduction in bacterial load at 4X to 8XMIC measured within 9 hrs by time-kill kinetics analysis. The class given is functional. In short, it runs like this: as §1
The test system of series [14] is Staphylococcus aureus. The experiment in a line: Antibacterial activity against methicillin-resistant Staphylococcus aureus assessed as inhibition of bacterial growth. The format is functional.
Series [15] has as its system Staphylococcus aureus. Briefly: Antibacterial activity against Staphylococcus aureus ATCC 29213 assessed as inhibition of bacterial growth incubated for 18 hrs by twofold microdilution method. The class given is functional.
Series [16] deals with Staphylococcus aureus. Briefly: Antibacterial activity against Staphylococcus aureus ATCC 6538 assessed as inhibition of bacterial growth incubated for 18 hrs by twofold microdilution method. The format is functional.
Series [17] deals with Escherichia coli. Briefly: Antibacterial activity against Escherichia coli ATCC 25922 assessed as inhibition of bacterial growth incubated for 18 hrs by twofold microdilution method. The format is functional.
The subject of series [18] is Staphylococcus aureus. The experiment in a line: Antibacterial activity against Staphylococcus aureus NCTC 4163 assessed as inhibition of bacterial growth incubated for 18 hrs by twofold microdilution method. The class given is functional.
Series [19] relates to Staphylococcus aureus. The experiment in a line: Antibacterial activity against Staphylococcus aureus ATCC 25923 assessed as inhibition of bacterial growth incubated for 18 hrs by twofold microdilution method. The class given is functional.

For the molecule `COc1ccccc1-c1ccn(-c2ccc(NC(=O)CN3CCN(c4cc5c(cc4F)c(=O)c(C(=O)O)cn5C4CC4)CC3)cc2)n1`, the Activity result in series [1] and in series [10] was “>=3 log10CFU/ml” each time. For the same molecule, in series [2], the cytotoxic concentration (CC50) at 48 h is over 1000 µg/mL. Further, in series [3], the inhibition result was “Active”. The Ratio in series [4] is recorded as 6; in series [5], 2; in series [7], 50. The MIC amounted to 4 µg/mL (≈ 6.28 µM) in series [6], 0.125 µg/mL (≈ 0.196 µM) in series [8], 64 µg/mL (≈ 101 µM) in series [9] and 0.125 µg/mL (≈ 0.196 µM) in series [12]. Besides, the MBIC50 in series [11] was 0.02 µg/mL.
Turning to `O=C(CN1CCN(c2cc3c(cc2F)c(=O)c(C(=O)O)cn3C2CC2)CC1)Nc1ccc(-n2ccc(-c3cccc(Cl)c3)n2)cc1`, the values for the minimal inhibitory concentration (MIC) in series [6], in series [8] and in series [9] were 8 µg/mL (≈ 12.5 µM), 8 µg/mL (≈ 12.5 µM) and 64 µg/mL (≈ 99.8 µM), respectively.
For `COc1ccc(-c2ccn(-c3ccc(NC(=O)CN4CCN(c5cc6c(cc5F)c(=O)c(C(=O)O)cn6C5CC5)CC4)cc3)n2)cc1OC`, the half-maximal cytotoxic concentration (CC50) at 48 h in series [2] was at least 592 µg/mL. Also, in series [5], the Ratio is on record as 2. Moreover, in series [13], the Activity entry was “>=3 log10CFU/ml”. Besides, the MIC in series [6] was determined as 16 µg/mL (≈ 24 µM); in [8], 0.125 µg/mL (≈ 0.187 µM); in series [9] it was 128 µg/mL (≈ 192 µM); in [12], 0.25 µg/mL (≈ 0.375 µM). The MBIC50 in series [11] was 0.3 µg/mL.
Regarding `O=C(CN1CCN(c2cc3c(cc2F)c(=O)c(C(=O)O)cn3C2CC2)CC1)Nc1ccc(-n2ccc(-c3ccc(Br)cc3)n2)cc1`, the results for the MIC in [6], in series [8] and in series [9] were 16 µg/mL (≈ 23.3 µM), 32 µg/mL (≈ 46.7 µM) and 128 µg/mL (≈ 187 µM), respectively.
Regarding `Cc1ccc(-c2ccn(-c3ccc(NC(=O)CN4CCN(c5cc6c(cc5F)c(=O)c(C(=O)O)cn6C5CC5)CC4)cc3)n2)cc1`, the MIC was 32 µg/mL (≈ 51.6 µM) in series [6], 8 µg/mL (≈ 12.9 µM) in [8] and 128 µg/mL (≈ 206 µM) in [9].
With `O=C(O)c1ccc(-c2nn(-c3ccc(C(F)(F)F)cc3)cc2CNc2ccc(Br)c(C(F)(F)F)c2)cc1`, the minimum inhibitory concentration (MIC) in series [14] is under 1 µg/mL.
Take `O=C(CN1CCN(c2cc3c(cc2F)c(=O)c(C(=O)O)cn3C2CC2)CC1)Nc1ccc(-n2ccc(-c3ccccc3Cl)n2)cc1`: the minimal inhibitory concentration (MIC) in series [6] came out at 4 µg/mL (≈ 6.24 µM); in series [8], 1 µg/mL (≈ 1.56 µM); in series [9], 16 µg/mL (≈ 25 µM).
The corresponding values for `O=C(CN1CCN(c2cc3c(cc2F)c(=O)c(C(=O)O)cn3C2CC2)CC1)Nc1ccc(-n2ccc(-c3cc4ccccc4o3)n2)cc1` are 2 µg/mL (≈ 3.09 µM), 1 µg/mL (≈ 1.55 µM) and 32 µg/mL (≈ 49.5 µM).
`O=C(O)c1cn(C2CC2)c2cc(N3CCN(C(=O)CCl)CC3)c(F)cc2c1=O`: the MIC in [15], in series [16], in series [17], in series [18] and in [19] was 0.1 µg/mL (≈ 0.245 µM) in each case.
Take `COc1cccc(-c2ccn(-c3ccc(NC(=O)CN4CCN(c5cc6c(cc5F)c(=O)c(C(=O)O)cn6C5CC5)CC4)cc3)n2)c1`: the values for the minimal inhibitory concentration (MIC) in [6], in [8] and in series [9] were 4 µg/mL (≈ 6.28 µM), 1 µg/mL (≈ 1.57 µM) and 32 µg/mL (≈ 50.3 µM), respectively.
On to `O=C(CN1CCN(c2cc3c(cc2F)c(=O)c(C(=O)O)cn3C2CC2)CC1)Nc1ccc(-n2ccc(-c3ccc(Cl)cc3)n2)cc1`, for which the minimum inhibitory concentration (MIC) in series [6] came out at 64 µg/mL (≈ 99.8 µM); in series [8], 1 µg/mL (≈ 1.56 µM); in series [9], 128 µg/mL (≈ 200 µM).
The corresponding values for `O=C(CN1CCN(c2cc3c(cc2F)c(=O)c(C(=O)O)cn3C2CC2)CC1)Nc1ccc(-n2ccc(-c3ccc4ccccc4c3)n2)cc1` are 1 µg/mL (≈ 1.52 µM), 1 µg/mL (≈ 1.52 µM) and 2 µg/mL (≈ 3.05 µM).
